The target in the first test is T1, Serine racemase (Mus musculus) (UniProt Q9QZX7).
T1 sequence (whole entry): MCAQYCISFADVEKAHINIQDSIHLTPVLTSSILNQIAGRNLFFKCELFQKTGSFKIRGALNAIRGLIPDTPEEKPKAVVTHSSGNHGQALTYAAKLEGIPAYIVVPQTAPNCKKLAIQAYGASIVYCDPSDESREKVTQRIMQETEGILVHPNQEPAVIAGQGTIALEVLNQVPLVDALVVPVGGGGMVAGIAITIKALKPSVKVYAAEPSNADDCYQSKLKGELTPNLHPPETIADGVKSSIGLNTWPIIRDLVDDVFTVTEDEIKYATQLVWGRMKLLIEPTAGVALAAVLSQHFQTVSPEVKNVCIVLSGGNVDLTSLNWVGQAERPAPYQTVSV
Briefly: Inhibition of mouse serine racemase assessed as remaining enzyme activity by measuring D-serine production using L-serine as substrate at 1 mM incubated for > 8 hrs. The gist of the method: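 Recombinant mouse Srr, 1.25 µg, in 100 mM HEPES pH 8.0 with PLP, 1 mM MgCl2, 5 mM DTT, 1 mM ATP, 20 mM L-Ser and 1 mM inhibitor. Product derivatized with 0.05% DNP in 2 M HCl for 5 min at 30 °C, then EtOH and 10 M NaOH added. A515 read after 10 min at room temperature.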
Consider `O=C(COc1ccc(Cl)cc1)NCC(=O)Nc1ccc(F)c(F)c1F`, for which the Activity is 35%.

As for `Cc1ccc(CNC(=O)NCCNS(=O)(=O)c2cccc(Cl)c2)cc1`, the Activity is 36%.

Consider `Cc1ccc(/C=C/S(=O)(=O)NCC(=O)OCc2ccc(Cl)c(Cl)c2)cc1`, for which the Activity was 32%.

Target in the next test: not listed separately
Briefly: Inhibition of human serine racemase C2D2 mutant assessed as remaining enzyme activity by measuring D-serine production using L-serine as substrate incubated for > 8 hrs. Summed up:
(§1)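 Recombinant human SRR C2D2 mutant, 8 µg, in 100 mM HEPES pH 8.0 with PLP, 1 mM MgCl2, 5 mM DTT, 1 mM ATP and 20 mM L-Ser. Product derivatized with 0.05% DNP in 2 M HCl for 5 min at 30 °C, then EtOH and 10 M NaOH added. Absorbance at 515 nm read after 10 min at room temperature.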
In the case of `O=C(/C=C/c1cc(Br)cc(Br)c1)NC(=S)NNC(=O)Cc1ccccc1`, the half-maximal inhibitory concentration (IC50) came out at 140 µM.

Consider `Cc1ccc(S(=O)(=O)Nc2ccccc2NC(=O)Nc2ccc(Cl)c(Cl)c2)cc1`, for which the IC50 was determined as 280 µM.

With `Cc1ccc(/C=C/S(=O)(=O)NCC(=O)Nc2ccc(OCc3ccccc3)cc2)cc1`, the 50% inhibitory concentration (IC50) was determined as 270 µM.

On to `O=C(O)CC(=O)O` [MALONIC ACID], for which the IC50 worked out at 770 µM.

The subject of another test is Mus musculus. Briefly: In-vivo inhibition of SRR in Arc-LucTg HL mouse brain assessed as reduction in kainate-induced NMDA-type glutamate receptor activation by measuring decrease in bioluminescence signal at 15 mg/kg, po incubated for 3 hrs followed by kainate treatment measured after 2 hrs relative to control. The test is classed as functional. Summed up:
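Arc-Luc Tg hairless mice, baseline-imaged, then dosed 15 mg/kg p.o. in PEG-400 (vehicle controls) under 1.5% isoflurane. Basal imaging 3 h later, then kainate 20 mg/kg i.p. in saline. Luciferin EF 150 mg/kg i.p. Images at 2, 4 and 6 h: 60 s, 4×4 binning, ear-to-eye ROI, strongest of about 5 reads. Fold change vs 0 h; two-tailed t test.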
For the molecule `O=C(/C=C/c1cc(Br)cc(Br)c1)NC(=S)NNC(=O)Cc1ccccc1`, the “fold change (FC)” value was found to be 1.4.

For the next test, the species on record is Homo sapiens. Briefly: Inhibition of human serine racemase C2D2 mutant assessed as remaining enzyme activity by measuring D-serine production using L-serine as substrate at 1 mM incubated for > 8 hrs. Summed up: as §1
Consider `O=C(/C=C/c1ccc(F)cc1)NC(=S)NNC(=O)c1cccs1`, for which the Activity is 46%.

For the molecule `O=C(/C=C/c1c(F)cc(F)cc1F)NC(=S)NNC(=O)Cc1ccccc1`, the Activity worked out at 38%.

As for `O=C(Cc1ccc(F)cc1)NNC(=S)NC(=O)Cc1ccc(F)cc1`, the Activity was determined as 49%.

In the case of `O=C(/C=C/c1ccc(F)cc1)NC(=S)NNC(=O)Cc1cccs1`, the Activity came to 22%.

Regarding `O=C(/C=C/c1ccc(C(F)(F)F)cc1)NC(=S)NNC(=O)Cc1cccs1`, the Activity stood at 44%.

Regarding `O=C(/C=C/c1cc(Br)cc(Br)c1)NC(=S)NNC(=O)Cc1ccc(F)cc1`, the Activity is 54%.

On to `Cc1cccc(CC(=O)NNC(=S)NC(=O)Cc2ccccc2)c1`, for which the Activity came out at 53%.

Regarding `COc1cccc(OC)c1/C=C/C(=O)NC(=S)NNC(=O)Cc1ccccc1`, the Activity turned out to be 32%.

Turning to `CC(C)c1ccc(/C=C/C(=O)NC(=S)NNC(=O)Cc2cccs2)cc1`, the Activity was 28%.

As to `O=C(Cc1c(F)cccc1F)NNC(=S)NC(=O)Cc1ccccc1`, the Activity amounted to 61%.

Turning to `O=C(/C=C/c1ccc(Cl)cc1)NC(=S)NNC(=O)Cc1cccs1`, the Activity amounted to 23%.

For the molecule `COc1cccc(OC)c1/C=C/C(=O)NC(=S)NNC(=O)c1cccs1`, the Activity is 31%.

`COc1cccc(OC)c1/C=C/C(=O)NC(=S)NNC(=O)Cc1cccs1`: the Activity was 27%.

In the case of `O=C(Cc1cccs1)NNC(=S)NC(=O)Cc1ccccc1`, the Activity amounted to 61%.

As for `Cc1ccc(/C=C/C(=O)NC(=S)NNC(=O)Cc2cccs2)cc1`, the Activity stood at 24%.

`O=C(Cc1ccc(F)cc1)NNC(=S)NC(=O)Cc1ccccc1`: the Activity amounted to 62%.

For `O=C(/C=C/c1cc(Br)cc(Br)c1)NC(=S)NNC(=O)CCc1ccccc1`, the Activity was found to be 44%.

Consider `O=C(Cc1cc(F)cc(F)c1)NNC(=S)NC(=O)Cc1ccccc1`, for which the Activity was 55%.

Turning to `O=C(/C=C/c1cc(Br)cc(Br)c1)NC(=S)NNC(=O)Cc1ccccc1`, the Activity came to 20%.

As for `Cc1ccc(S(=O)(=O)Nc2ccccc2NC(=O)Nc2ccc(Cl)c(Cl)c2)cc1`, the Activity is 77%.

For `O=C(/C=C/c1c(F)cc(F)cc1F)NC(=S)NNC(=O)Cc1cccs1`, the Activity was found to be 39%.

In the case of `O=C(/C=C/c1ccc(F)cc1)NC(=S)NNC(=O)Cc1ccccc1`, the Activity is 45%.

On to `Cc1ccc(/C=C/S(=O)(=O)NCC(=O)Nc2ccc(OCc3ccccc3)cc2)cc1`, for which the Activity was 41%.

For `O=C(O)CC(=O)O` [MALONIC ACID], the Activity is 63%.

The term IC50 denotes the point on the concentration scale where inhibition reaches its midpoint.

The values above are taken from ChEMBL document CHEMBL4033718, “A novel serine racemase inhibitor suppresses neuronal over-activation in vivo” (Bioorg Med Chem, 2017).
